Measured values taken from ChEMBL document CHEMBL1140274, “Synthesis of (1,4)-naphthoquinono-[3,2-c]-1H-pyrazoles and their (1,4)-naphthohydroquinone derivatives as antifungal, antibacterial, and anticancer agents” (2005).
Values after ≈ are worked out from the molar mass of the structure shown.

Assays:
Sporothrix schenckii = assay: In-vitro minimum inhibitory concentration against the growth of Sporothrix schenckii; format: functional
How it was run: (§1)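 Broth microdilution following NCCLS, run in 96-well plates with RPMI 1640 medium buffered with MOPS. The MIC was the endpoint against each fungal isolate.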

Cryptococcus neoformans = assay: In-vitro minimum inhibitory concentration against the growth of Cryptococcus neoformans; format: functional; how it was run: as §1
Candida albicans = assay: In-vitro minimum inhibitory concentration against the growth of Candida albicans; format: functional; how it was run: as §1
Staphylococcus aureus = assay: In-vitro minimum inhibitory concentration against the growth of Staphylococcus aureus; format: functional
How it was run: (§2)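 Broth microdilution following NCCLS against each bacterial strain, with the MIC taken as the endpoint.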

Klebsiella pneumoniae = assay: In-vitro minimum inhibitory concentration against the growth of Klebsiella pneumoniae; format: functional; how it was run: as §2
Pseudomonas aeruginosa = assay: In-vitro minimum inhibitory concentration against the growth of Pseudomonas aeruginosa; format: functional; how it was run: as §2
Rattus norvegicus [1] = assay: Anticancer activity against Walker 256 carcinosarcoma in rats at a dose of 50 mg/kg [Inactive]; format: functional
Enterococcus faecalis = assay: In-vitro minimum inhibitory concentration against the growth of Streptococcus faecalis; format: functional; how it was run: as §2
Escherichia coli = assay: In-vitro minimum inhibitory concentration against the growth of Escherichia coli; format: functional; how it was run: as §2
Aspergillus fumigatus = assay: In-vitro minimum inhibitory concentration against the growth of Aspergillus fumigatus; format: functional; how it was run: as §1
Trichophyton benhamiae = assay: In-vitro minimum inhibitory concentration against the growth of Trichophyton mentagrophytes; format: functional, Trichophyton mentagraphytes; how it was run: as §1
Candida parapsilosis = assay: In-vitro minimum inhibitory concentration against the growth of Candida parapsilosis (ATCC 22019); format: functional; details: Lodderomyces parapsilosis; how it was run: as §1
Rattus norvegicus [2] = assay: Anticancer activity against Walker 256 carcinosarcoma in rats at a dose of 10 mg/kg [Active]; format: functional

Row | Compound | MIC (Sporothrix schenckii) [µg/mL] | MIC (Cryptococcus neoformans) [µg/mL] | MIC (Candida albicans) [µg/mL] | MIC (Staphylococcus aureus) [µg/mL] | MIC (Klebsiella pneumoniae) [µg/mL] | MIC (Pseudomonas aeruginosa) [µg/mL] | T/C (Rattus norvegicus [1]) [%] | MIC (Enterococcus faecalis) [µg/mL] | MIC (Escherichia coli) [µg/mL] | MIC (Aspergillus fumigatus) [µg/mL] | MIC (Trichophyton benhamiae) [µg/mL] | MIC (Candida parapsilosis) [µg/mL] | T/C (Rattus norvegicus [2]) [%]
1 | NYSTATIN | 13.2 | 3.5 | 7.8 | – | – | – | – | – | – | – | – | – | –
2 | GENTAMICIN | – | – | – | 0.78 | 0.39 | 0.78 | – | – | – | – | – | – | –
3 | O=C1c2ccccc2C(=O)c2[nH]ncc21 | – | – | – | – | – | – | 115 | – | – | – | – | – | –
4 | O=C(NNc1ccc([N+](=O)[O-])cc1[N+](=O)[O-])c1[nH]nc2c(O)c3ccccc3c(O)c12 | > 50 | > 50 | 25 (≈ 58.9 µM) | > 50 | > 50 | > 50 | – | > 50 | > 50 | > 50 | > 50 | > 50 | –
5 | OC(Cn1cncn1)(Cn1cncn1)c1ccc(F)cc1F [FLUCONAZOLE] | 2 (≈ 6.53 µM) | 1 (≈ 3.27 µM) | 1 (≈ 3.27 µM) | – | – | – | – | – | – | 2 (≈ 6.53 µM) | 0.5 (≈ 1.63 µM) | 2 (≈ 6.53 µM) | –
6 | CCOC(=O)c1[nH]nc2c1C(=O)c1ccccc1C2=O | > 50 | > 50 | > 50 | 25 (≈ 92.5 µM) | 12.5 (≈ 46.3 µM) | > 50 | – | 12.5 (≈ 46.3 µM) | 25 (≈ 92.5 µM) | > 50 | > 50 | > 50 | –
7 | NNC(=O)c1[nH]nc2c(O)c3ccccc3c(O)c12 | > 50 | 25 (≈ 96.8 µM) | 25 (≈ 96.8 µM) | > 50 | > 50 | > 50 | – | > 50 | > 50 | > 50 | > 50 | > 50 | –
8 | O=C1C=CC(=O)c2c(O)ccc(O)c21 [NAPHTHAZALIN] | – | – | – | – | – | – | – | – | – | – | – | – | 37
9 | O=C1c2ccccc2C(=O)c2c1n[nH]c2C(=O)NCCO | > 50 | > 50 | > 50 | > 50 | 25 (≈ 87.6 µM) | > 50 | – | > 50 | 25 (≈ 87.6 µM) | > 50 | > 50 | > 50 | –
10 | NNC(=O)c1[nH]nc2c1C(=O)c1ccccc1C2=O | > 50 | > 50 | > 50 | > 50 | > 50 | > 50 | – | > 50 | > 50 | > 50 | > 50 | > 50 | –
11 | CCCCNC(=O)c1[nH]nc2c1C(=O)c1ccccc1C2=O | > 50 | > 50 | > 50 | > 50 | > 50 | > 50 | – | > 50 | > 50 | > 50 | > 50 | > 50 | –
12 | NC[C@H]1O[C@H](O[C@H]2[C@H](O)[C@@H](O[C@H]3O[C@H](CO)[C@@H](O)[C@H](N)[C@H]3O)[C@H](N)C[C@@H]2N)[C@H](O)[C@@H](O)[C@@H]1O [KANAMYCIN] | – | – | – | 2 (≈ 4.13 µM) | 32 (≈ 66 µM) | > 128 | – | – | 16 (≈ 33 µM) | – | – | – | –
13 | C=CCNC(=O)c1[nH]nc2c1C(=O)c1ccccc1C2=O | > 50 | > 50 | > 50 | > 50 | 12.5 (≈ 44.4 µM) | > 50 | – | > 50 | 12.5 (≈ 44.4 µM) | > 50 | > 50 | > 50 | –
14 | Clc1ccc(COC(Cn2ccnc2)c2ccc(Cl)cc2Cl)c(Cl)c1 (stereo not given) [MICONAZOLE] | – | 12.5 (≈ 30 µM) | 25 (≈ 60.1 µM) | – | – | – | – | – | – | 12.5 (≈ 30 µM) | < 0.78 | – | –
15 | O=C1c2ccccc2C(=O)c2c1n[nH]c2C(=O)NNc1ccccc1 | > 50 | > 50 | > 50 | > 50 | 12.5 (≈ 37.6 µM) | > 50 | – | 25 (≈ 75.2 µM) | > 50 | > 50 | > 50 | > 50 | –
16 | CCOC(=O)c1[nH]nc2c(O)c3ccccc3c(O)c12 | 50 (≈ 184 µM) | 6.25 (≈ 23 µM) | 6.25 (≈ 23 µM) | 25 (≈ 91.8 µM) | 6.25 (≈ 23 µM) | > 50 | – | 25 (≈ 91.8 µM) | 6.25 (≈ 23 µM) | 25 (≈ 91.8 µM) | 25 (≈ 91.8 µM) | 12.5 (≈ 45.9 µM) | –
17 | C[C@@H]1[C@H](O)[C@@H](C)/C=C/C=C/C=C/C=C/C=C/C=C/C=C/[C@H](O[C@@H]2O[C@H](C)[C@@H](O)[C@H](N)[C@@H]2O)C[C@@H]2O[C@](O)(C[C@@H](O)C[C@@H](O)[C@H](O)CC[C@@H](O)C[C@@H](O)CC(=O)O[C@H]1C)C[C@H](O)[C@H]2C(=O)O [AMPHOTERICIN B] | – | 0.78 (≈ 0.844 µM) | 0.39 (≈ 0.422 µM) | – | – | – | – | – | – | – | 1.56 (≈ 1.69 µM) | – | –
18 | CNC(=O)c1[nH]nc2c1C(=O)c1ccccc1C2=O | > 50 | > 50 | > 50 | > 50 | 25 (≈ 97.9 µM) | > 50 | – | > 50 | > 50 | > 50 | > 50 | 50 (≈ 196 µM) | –
